Assay outcomes (PubChem)
Shown are actives, neighbours in structure and some others; about 1% of the full set was active somewhere.
Xi reactivation = activators of inactive X chromosome reactivation, primary screen, imaging, XiGFP fibroblasts, GFP high-content imaging, set 2; XiGFP mouse fibroblasts, % GFP-positive cells imaging, 3 d; cells co-treated with 5-aza-dC sensitizer; scaled so ellipticine positive control = 100%; activation, % at 7.58 µM; actives 0.055% (n = 360,000); AID 743238, 2013;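 active = mean normalized replicate activation at least 10% and every replicate at or above 10%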
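Material: SV40-immortalized XiGFP fibroblast cells, line 68-5-11 | Buffer or medium: DMEM containing 5-aza-dC | Dosing: One concentration, pinned | Times: 3 d treatment, 15 min room-temperature fixation | Controls: Ellipticine 6 µM positive control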
FXN GAA850 act = FXN promoter activators, primary screen, cell-based, luciferase luminescence, HEK293 lucGAA850. HEK293 lucGAA850 FXN promoter luciferase reporter, 24 h; percent of 10 µM SAHA response. activation, % at 6 µM. actives 0.56% (n = 360,000). AID 540364, 2011;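 active = activation above the average of all compounds screened plus 3 SD, cutoff fixed separately per campaign, cut at about 7.5% in these data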
CaV13 ICDI inh = Primary screen for inhibitors of IQ motif and Ca2+-dependent inactivation inhibitor domain binding in CACNA1D, Förster resonance energy transfer in living cells, …; HEK cells, CFP/YFP FRET ICDI-IQ, plate reader, 10 min; percent FRET-ratio fall versus neutral wells; inhibition, % at 12.3 µM; actives 0.098% (n = 340,000); AID 743397;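 active = mean replicate inhibition of at least 30% and at least 1% of replicates passing that level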
INS-1E GSIS act = GLuc luminescence reporter in INS-1E cells, primary screen for activators of glucose-dependent secretion of insulin | INS-1E GLuc reporter insulin secretion, 2-3 h | actives 0.61% (n = 370,000) | activation, % at 16.6 µM;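 active = lowest replicate activation of at least 40%, so every replicate reaches that level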
Hits are given with their value; i = inactive; nt = no result given; + = active, no number.

SMILES	Xi reactivation	FXN GAA850 act	CaV13 ICDI inh	INS-1E GSIS act
Cc1ccc(NC(=O)/C=C/c2ccc([N+](=O)[O-])s2)c(C)c1	37	i	i	i
CN1CCCC(OC(=O)c2ccc(C#N)cc2)C1 (configuration not stated)	i	i	i	57
Clc1cccc(CN2CCN(Cc3nc(CCc4ccccc4)no3)CC2)c1	i	i	+	i
O=C1C=C(c2c(O)ccc3ccccc23)c2ccccc2C1=O	i	i	i	41
CN(C)CCn1c(=O)n(-c2ccc(F)cc2)c(=O)c2c3c(sc21)CCCCC3	i	i	i	i
CC(C)(C)CC(=O)Nc1cc(S(=O)(=O)N2CCCCCC2)ccc1Cl	i	i	i	i
Cc1ccc(-n2nnnc2CNC(=O)C(=O)c2c[nH]c3ccccc23)cc1C	i	i	49	i
COc1ccc(NC(=O)N(C)C[C@H]2Oc3ccc(NC(=O)c4ccncc4)cc3C(=O)N([C@@H](C)CO)C[C@@H]2C)cc1	i	nt	nt	i
CN(C(=O)COC(=O)c1cccs1)c1ccccc1	i	i	i	117
C[C@@H]1CN([C@H](C)CO)S(=O)(=O)c2ccc(-c3cncnc3)cc2O[C@H]1CN(C)C(=O)C1CCC1	i	nt	nt	i
O=C(/C=C/c1ccncc1)c1ccc(NC(=O)c2ccccc2F)cc1	nt	12.5	nt	nt
Cc1ccc(NC(=O)COC(=O)c2cc(-c3cccs3)nn2-c2ccccc2)cc1[N+](=O)[O-]	i	i	i	69.2
C[C@@H]1CN([C@@H](C)CO)C(=O)c2cc(C3=CCCC3)cnc2O[C@@H]1CN(C)C(=O)C1CCOCC1	i	nt	nt	i
Nc1c(C(=O)Nc2ccc(S(=O)(=O)N3CCCC3)cc2)sc2nc3ccc(OC(F)(F)F)cc3cc12	i	i	i	i
CCN1CCc2c(sc(NC(=O)c3ccc(S(=O)(=O)N(CC)c4ccccc4)cc3)c2C(N)=O)C1	73	i	i	nt
COc1cc(/C=N/Nc2cc(C)nc(NS(=O)(=O)c3ccc(C)cc3)n2)ccc1O	i	i	i	46
Cn1c2ccccc2c(=O)c2cc(C#CC3(O)CCCCC3)ccc21	i	i	i	i
COc1ccc(S(=O)(=O)Nc2cccc3c2O[C@@H](CN(C)S(=O)(=O)c2cn(C)cn2)[C@H](C)CN([C@@H](C)CO)C3=O)cc1	i	nt	nt	i
COc1ccc(-c2ccc(SCc3ccccn3)nn2)cc1OC	i	i	i	83
C[C@H]1CN([C@@H](C)CO)C(=O)c2cccc(NC(=O)Nc3ccc(C(F)(F)F)cc3)c2O[C@@H]1CN(C)C(=O)Nc1ccc2c(c1)OCO2	i	nt	nt	i
CCOC(=O)c1c2ccc(OCC(=O)NN)cc2n2ccccc12	i	i	+	i
COc1ccc(/C=N/NC(=O)Cn2nnc3ccccc32)cc1OC	i	i	i	70
Cc1nc2sc(C#N)c(N)c2c2c1CCCC2	nt	i	nt	nt
COc1ccc(/C=C/C(=O)OCCCN(C)C)cc1	i	i	i	i
Cc1ccc(NC(=O)/C=C/c2ccc([N+](=O)[O-])s2)cc1	97	i	i	i
SMILES	Xi reactivation	FXN GAA850 act	CaV13 ICDI inh	INS-1E GSIS act
Cc1cc2c(C)cc(=O)oc2c2c1NCCC2	nt	i	33	i
C[C@H](CO)N1C[C@H](C)[C@H](CN(C)C(=O)C2CC2)Oc2cc(C#CC3CCCC3)ccc2S1(=O)=O	i	nt	nt	i
C=CCNc1nc(Nc2ccc(OC)cc2)nc(OC)n1	nt	i	i	i
CNC[C@H]1Oc2ccc(NC(C)=O)cc2CC(=O)N(C)C[C@@H]1C	i	nt	nt	i
COC(=O)c1sccc1NC(=O)c1cccs1	i	i	i	i
COc1ccc(C=C(C(=O)O)c2ccc(OC)cc2)cc1	i	i	i	49.1
Cc1ccc2oc(-c3cccc(NC(=O)Cc4cccs4)c3)nc2c1	nt	i	i	65
CC1CCN(S(=O)(=O)c2ccc(C(=O)OCc3ccc4c(c3)OCO4)cc2)CC1	nt	i	i	142.3
CCOc1ccc(CCNC(=O)COC(=O)COc2ccc(Br)cc2)cc1OCC	i	i	nt	69
COc1ccc(/C=N/NS(=O)(=O)c2ccccc2)cc1OC	i	i	i	71
Nc1ccc2c(c1)Cc1cc([N+](=O)[O-])ccc1-2	i	i	i	i
O=C(Nc1cccnc1)c1cnn2c(C(F)F)cc(C3CC3)nc12	nt	i	nt	60
C[C@H](CO)N1C[C@H](C)[C@H](CN(C)S(=O)(=O)c2ccccc2)Oc2c(NC(=O)c3ccncc3)cccc2C1=O	i	nt	nt	i
COc1ccc(-c2ccc(SCc3cccnc3)nn2)cc1OC	i	i	i	47
CS(=O)(=O)c1ccc(C(=O)OCC(=O)NCc2cccs2)cc1[N+](=O)[O-]	i	8.8	i	i
